Source: PMC8842350 (Journal of Experimental Pharmacology, 2022)
Where two headings read alike, the source gives them in different places.

How the values were obtained:
beagle dogs [1] = assay: telemetry ECG evaluation in dogs; format: in vivo, dog
Method in brief: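 Male beagles with abdominal ECG/pressure/temperature transmitters implanted at least 2 weeks before. Oral capsule doses of 0, 1, 10 or 30 mg/kg in a Latin square with 2-day washouts. ECG recorded from at least 90 min pre-dose to about 18 h post-dose. QTc from a per-animal regression of 1-min QT versus RR means on the control day. Waveform review at 1, 2, 4, 8, 12 and 18 h. Repeated-measures ANCOVA with Dunnett tests.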

Sprague Dawley rats [2] = assay: locomotor activity assessments; format: in vivo, rat; details: female rats; for basic movements: day 2, 4–6 minutes post-commencement of assessment, control 375, p ≤ 0.05
Method in brief: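 Female rats, 8 per group, dosed orally on days 1 and 2 at 0–1000 mg/kg/day. Tested pre-dose and on day 2: within 10 min after the functional battery, each rat was placed in a dark, sound-attenuated chamber. Photocell recording ran for 40 min, reported in 20 intervals of 2 min each. Read-outs: basic movement, horizontal and vertical ambulation, fine movement, rearing.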

P-glycoprotein (P-gp) = details: cited from earlier work
[3] = dogs, 50 mg/kg; cited from earlier work
rats = details: doses up to 30 mg/kg; cited from earlier work
CYP3A4 = details: cited from earlier work
hERG potassium channel = details: cited from earlier work
D2 receptor [4] = details: rats, prolactin release as pharmacodynamic biomarker; cited from earlier work
[5] = rats, 100 mg/kg; cited from earlier work
Sprague Dawley rats [6] = assay: clinical observations and examinations in rats; format: in vivo, rat; details: rats treated with trazpiroben
Method in brief: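 Sprague Dawley rats, 11–12 weeks old, group-housed and acclimatised at least 1 week. Oral gavage at 0 (vehicle: 5% DMSO, 40% PEG 400, 55% saline), 100, 300 or 1000 mg/kg/day, 10 mL/kg, dose expressed as maleate salt. Checked twice daily for mortality, abnormalities and signs of pain or distress. Ophthalmic examination and body weight were recorded once pre-dose.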

[7] = beagle dogs; cited from earlier work
CYP enzyme = details: cited from earlier work
beagle dogs [8] = assay: telemetry hemodynamic measurements in dogs; format: in vivo, dog; details: for adjusted mean diastolic pressure, lower vs control: 1 hour post-dose; for adjusted mean pulse pressure, lower than controls / adjusted mean systolic pressure, lower than controls: 3 hours post-dose; for adjusted mean systolic pressure, lower than controls: not significant
Method in brief: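 Telemetered male beagles (abdominal transmitter implanted at least 2 weeks before) given oral capsules at 0, 1, 10 or 30 mg/kg in a Latin square on days 1, 4, 8 and 11. Systolic, diastolic and mean arterial pressure, pulse pressure and heart rate recorded continuously from at least 90 min pre-dose to about 18 h post-dose. Analysed by repeated-measures ANCOVA with Dunnett or Dunnett–Hsu comparisons against control.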

beagle dogs [9] = assay: clinical observations, body weight and body temperature in dogs; format: in vivo, dog
Method in brief: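 Four male beagles, 17–18 months old, 9.9–12.8 kg. Oral gelatin capsules at 0 (Avicel:Explotab 10:1), 1, 10 or 30 mg/kg (maleate salt) on days 1, 4, 8 and 11, in a Latin square with ascending doses and 2-day washouts. Checked twice daily for mortality, abnormalities and distress, with daily cage-side observations. Body weight recorded pre-dose and the day before each dosing. Body temperature recorded by implanted telemetry.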

Sprague Dawley rats [10] = assay: pulmonary assessments; format: in vivo, rat; details: male rats, any dose level (100–1000 mg/kg/day)
Method in brief: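 Eight male Sprague Dawley rats per group. Acclimated 4 days, then placed in head-out plethysmography chambers three times on separate days. On day 1, a single oral gavage dose of 0, 100, 300 or 1000 mg/kg (DMSO/PEG 400/saline vehicle), then immediate chamber placement. Recorded at baseline, through 6 h and about 24 h post-dose. Analysed by repeated-measures ANCOVA with Dunnett–Hsu comparisons against control.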

Sprague Dawley rats [11] = assay: functional observational battery; format: in vivo, rat; details: female rats, oral ≤ 1000 mg/kg/day, 0.5 hours post-dose on day 2
Method in brief: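 Eight female Sprague Dawley rats per group received oral gavage on days 1 and 2 at 0, 100, 300 or 1000 mg/kg/day (vehicle: 5% DMSO, 40% PEG 400, 55% saline; 10 mL/kg). Functional observational battery run once pre-dose and about 0.5 h post-dose on day 2, at the same time of day ±2 h. It covered sensory reactivity (approach response, righting reflex), grip strength, foot splay and body temperature.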

D2 receptor [12] = details: humans, cited from earlier work
humans = details: any dose up to the maximum of 300 mg; cited from earlier work
[13] = toxicokinetic analysis in rat plasma; format: in vivo; details: all dose groups
Method in brief: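 Toxicokinetic cohort of 60 Sprague Dawley rats (30 male), separate from the pharmacology groups. A single oral dose was given on day 1 at 0, 100, 300 or 1000 mg/kg (maleate salt). Blood was drawn from the jugular vein of non-fasted rats on a serial schedule. Cmax, Tmax and AUC were derived from plasma concentration–time data.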

## O=C(O)c1cccc(CN2CN(C3CCCCC3)C3(CCN(CCCC(=O)c4ccccc4)CC3)C2=O)c1 [Trazpiroben]
Beagle dogs [1]; dogs, 30 mg/kg, 3 hours after administration (maximal effect)
  adjusted PR interval mean, lower than control: 12%
Beagle dogs [1]; dogs, 30 mg/kg, 3 hours after administration, control 102 msec
  adjusted PR interval mean: 90 ms
Beagle dogs [1]; dogs, 1, 10, 30 mg/kg
  effects on QRS duration or QT interval corrected for heart rate (QTc): no trazpiroben-related effects
Beagle dogs [1]; dogs, first light cycle, 30 mg/kg, not significant at any dose
  QT interval, lower than control: ≤ 6%
Beagle dogs [1]; male beagle dogs, oral 1, 10, 30 mg/kg
  abnormal ECG waveforms or arrhythmias: No abnormal ECG waveforms or arrhythmias were recorded
Sprague Dawley rats [2]; 300 mg/kg/day
  basic movements: 199 basic movements in 2 minutes
Sprague Dawley rats [2]; 1000 mg/kg/day
  basic movements: 171 basic movements in 2 minutes
Sprague Dawley rats [2]; ≥ 300 mg/kg/day, 2–6 minutes post-dose
  counts of horizontal and vertical ambulation: significantly decreased
P-glycoprotein (P-gp)
  substrate for the efflux transporter P-glycoprotein (P-gp): substrate
[3]
  brain penetration: minimal brain penetration
rats
  effects in rotarod testing (motor coordination): no trazpiroben-related effects were observed
CYP3A4; Phase I drug–drug interaction study in healthy volunteers, ref NCT03161405
  CYP3A4 substrate classification: non-sensitive CYP3A4 substrate
hERG potassium channel
  difference in affinity, hERG versus intended D2/D3 receptor targets: 10,000 fold
D2 receptor [4]
  dose at which maximal D2 receptor engagement occurs: 1 mg/kg
[5]
  brain penetration: minimal brain penetration
Sprague Dawley rats [6]
  clinical observations, ophthalmic and body weight parameters: No unexpected clinical observations or changes
  mortality: no trazpiroben-related mortality
[7]
  median Tmax: approximately 1 hour post-dose
CYP enzyme
  potential for CYP enzyme induction or inhibition: limited potential for CYP enzyme induction or inhibition
Beagle dogs [8]; 1 mg/kg, 4 hours post-dose, p ≤ 0.05
  adjusted mean diastolic pressure, higher vs control: 6%
Beagle dogs [8]; 10 mg/kg, p ≤ 0.05
  adjusted mean diastolic pressure, lower vs control: 5%
Beagle dogs [8]; 10 mg/kg
  adjusted mean pulse pressure, lower than controls: 15%
  adjusted mean systolic pressure, lower than controls: 6%
Beagle dogs [8]; 10 mg/kg, 4 hours post-dose, p ≤ 0.05
  adjusted mean diastolic pressure, higher vs control: 8%
Beagle dogs [8]; 10 mg/kg, 5 hours post-dose, p ≤ 0.01
  adjusted mean diastolic pressure, higher vs control: 6%
Beagle dogs [8]; 30 mg/kg, p ≤ 0.01
  adjusted mean diastolic pressure, lower vs control: 8%
Beagle dogs [8]; 30 mg/kg
  adjusted mean pulse pressure, lower than controls: 23%
  adjusted mean systolic pressure, lower than controls: 9%
Beagle dogs [8]; 30 mg/kg, 3 hours post-dose (greatest effect), first light cycle
  heart rate, higher than control: 28%
Beagle dogs [8]; 30 mg/kg, 4 hours post-dose, p ≤ 0.05
  adjusted mean diastolic pressure, higher vs control: 5%
Beagle dogs [8]; 30 mg/kg, 5 hours post-dose, p ≤ 0.01
  adjusted mean diastolic pressure, higher vs control: 6%
Beagle dogs [8]; all changes, all doses
  changes in diastolic pressure, different from control: ≤ 8%
Beagle dogs [9]; doses ≤ 30 mg/kg
  effects on body weight or temperature: not associated with effects on body weight or temperature
Beagle dogs [9]; to study termination on day 12
  survival: all dogs survived
Sprague Dawley rats [10]
  effect on respiration rate or minute volume: No biologically relevant effect
Sprague Dawley rats [11]
  effects on FOB assessment results: No effects were observed
D2 receptor [12]; first-in-human Phase I trial
  dose at which maximal D2 receptor engagement occurs: 10 mg
D2 receptor [12]; inferred using prolactin release
  average Cmax in plasma at maximal D2 receptor engagement: ~ 11 ng/mL
humans
  CNS effects: no CNS effects noted
[13]
  observed Cmax for each group of rats receiving trazpiroben: ≥ 1450 ng/mL

## O=c1[nH]c2ccccc2n1CCCN1CCC(n2c(=O)[nH]c3cc(Cl)ccc32)CC1 [domperidone, reference compound]
CYP3A4
  metabolizing enzyme: primarily metabolized via the cytochrome P450 (CYP) 3A4 enzyme
hERG potassium channel; read-out: IC50, hERG potassium channel
  IC50: 57 nM
